Test results as given in article PMC10786240 (Antiviral research, 2019).
Entries after “also recorded” stand apart in the source; their conditions may differ.

How the values were obtained:
HeLa cells = experiment: 48 h cytotoxicity assay; format: cell-based; details: for effect of co-administration on antiproliferative OSW-1 activity, HeLa: 48 h, compound at 10,000 nM with OSW-1
[1] = test system: OSBP levels in HCT-116 and HEK293 cells; experiment: OSBP expression in cells upon 24 h compound treatment; format: cell-based, human; details: for effect on OSBP cellular levels: OSW-1 1 nM, Taxol 10 nM, ITZ, THEV, TTP 10,000 nM, HEK293 and HCT-116; for effect of co-administration on OSW-1-induced reduction of OSBP levels: 10,000 nM compound with 1 nM OSW-1, HEK293 and HCT116
In short: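 HCT-116 (McCoy's 5A, 10% serum, 1% penicillin-streptomycin) or HEK293 cells seeded 5×10^5 per well, 20 h at 37 °C. Compound diluted from stock in complete medium, alone or with 1 nM OSW-1 co-treatment, for 24 h; DMSO vehicle control. Lysates immunoblotted for OSBP (A-5 antibody), β-actin as loading reference. Bands averaged over independent experiments.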

cells = details: 6 h OSW-1 treatment of cells; cited from earlier work
[2] = test system: OSBP levels in HeLa cells; experiment: OSBP levels in HeLa cells after 6 h treatment and 24 h compound-free recovery; format: cell-based, human; details: 6 h OSW-1 (10 nM) treatment, 24 h recovery, just prior to viral infection
In short: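 HeLa cells exposed 6 h to compound in complete medium, washed three times, then held 24 h in compound-free complete medium. OSBP read by Western blot (A-5 antibody, β-actin reference) at the time point corresponding to viral inoculation in washout antiviral runs.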

HEK293 cells = experiment: 48 h cytotoxicity assay; format: cell-based; details: read-out: growth inhibition 50% (GI50), HEK293 cells; 48 h treatment
human OSBP [3] = target: T1, human OSBP (Homo sapiens, UniProt P22059); details: cited from earlier work
T1 sequence (P22059 1-807): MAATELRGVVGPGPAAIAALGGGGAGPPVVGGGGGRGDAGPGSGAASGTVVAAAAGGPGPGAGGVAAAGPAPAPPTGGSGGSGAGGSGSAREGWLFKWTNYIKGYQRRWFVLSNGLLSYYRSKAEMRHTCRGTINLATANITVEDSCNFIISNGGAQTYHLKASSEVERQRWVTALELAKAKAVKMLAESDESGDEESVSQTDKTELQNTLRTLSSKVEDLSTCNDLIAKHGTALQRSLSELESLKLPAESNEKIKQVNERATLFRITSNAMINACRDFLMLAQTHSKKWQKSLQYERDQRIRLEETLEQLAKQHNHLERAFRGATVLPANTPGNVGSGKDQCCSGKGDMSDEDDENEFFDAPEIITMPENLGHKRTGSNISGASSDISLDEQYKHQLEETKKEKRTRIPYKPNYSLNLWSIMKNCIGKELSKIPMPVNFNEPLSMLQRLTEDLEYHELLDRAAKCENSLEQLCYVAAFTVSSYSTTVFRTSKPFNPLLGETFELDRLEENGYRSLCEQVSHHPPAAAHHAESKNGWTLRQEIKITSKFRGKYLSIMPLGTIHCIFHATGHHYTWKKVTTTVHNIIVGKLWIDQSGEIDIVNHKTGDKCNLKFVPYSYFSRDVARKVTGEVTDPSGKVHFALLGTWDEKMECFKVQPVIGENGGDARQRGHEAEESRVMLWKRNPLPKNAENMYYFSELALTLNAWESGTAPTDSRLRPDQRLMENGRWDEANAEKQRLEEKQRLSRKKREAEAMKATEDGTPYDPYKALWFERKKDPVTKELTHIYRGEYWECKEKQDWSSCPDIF

[4] = test system: OSBP localization in HCT-116 cells; experiment: immunofluorescence imaging of endogenous OSBP localization; format: cell-based; details: for OSBP cellular localization: 24 h, OSW-1 1 nM, 25-OHC, ITZ, TTP, THEV 10,000 nM, Golgi marker TGN46; for OSBP cellular localization on co-administration with OSW-1: 24 h, 10,000 nM compound with 1 nM OSW-1
HCT-116 cells = experiment: Trypan Blue cell viability assay; format: cell-based; details: for effect on cell population (cell counting after Trypan blue staining): 24 h, OSW-1 1 nM, ITZ, THEV, TTP 10,000 nM, each alone
[5] = test system: Coxsackievirus A9 (strain CoxA9–01); details: HeLa; 1 nM OSW-1; infection 24 h after treatment ended; cited from earlier work
[6] = test system: Echovirus 2 (strain Echo2–01); details: HeLa; 1 nM OSW-1; infection 24 h after treatment ended; cited from earlier work
OSBP levels in cells = details: cited from earlier work
human ORP4 [7] = target: T2, human ORP4 (Homo sapiens, UniProt Q969R2); details: cited from earlier work
T2 sequence (Q969R2 1-916): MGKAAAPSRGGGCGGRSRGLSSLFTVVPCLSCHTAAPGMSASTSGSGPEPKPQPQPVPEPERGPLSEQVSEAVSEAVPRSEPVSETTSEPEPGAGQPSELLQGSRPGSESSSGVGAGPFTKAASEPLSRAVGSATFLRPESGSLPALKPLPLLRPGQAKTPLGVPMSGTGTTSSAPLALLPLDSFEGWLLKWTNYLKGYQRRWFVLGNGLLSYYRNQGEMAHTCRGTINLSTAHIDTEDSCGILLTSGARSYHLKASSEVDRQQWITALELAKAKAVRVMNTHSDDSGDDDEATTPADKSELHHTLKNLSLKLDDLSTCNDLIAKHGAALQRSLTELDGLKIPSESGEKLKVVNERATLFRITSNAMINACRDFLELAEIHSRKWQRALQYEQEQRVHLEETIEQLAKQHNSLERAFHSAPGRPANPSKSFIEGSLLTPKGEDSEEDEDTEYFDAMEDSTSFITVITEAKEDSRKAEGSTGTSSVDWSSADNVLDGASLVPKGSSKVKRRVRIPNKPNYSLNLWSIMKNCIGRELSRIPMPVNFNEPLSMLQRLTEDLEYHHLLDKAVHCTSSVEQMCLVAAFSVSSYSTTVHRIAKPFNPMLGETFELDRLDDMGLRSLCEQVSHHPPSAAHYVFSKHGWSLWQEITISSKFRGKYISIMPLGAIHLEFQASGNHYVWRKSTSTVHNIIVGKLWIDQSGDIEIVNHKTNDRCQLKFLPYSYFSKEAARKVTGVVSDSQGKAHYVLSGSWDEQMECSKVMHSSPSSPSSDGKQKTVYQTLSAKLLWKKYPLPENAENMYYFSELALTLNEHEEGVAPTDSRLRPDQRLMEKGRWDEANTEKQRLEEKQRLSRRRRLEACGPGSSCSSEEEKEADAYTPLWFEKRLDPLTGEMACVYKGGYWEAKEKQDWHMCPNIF

immortalized cell lines = experiment: 48 h assay for cell metabolic activity; format: cell-based; details: at <10,000 nM concentrations, Fig. 4B, Supp. Fig. 1
human ORP4 [8] = target: T2, human ORP4; experiment: 96-well [3H]-25-OHC competitive binding assay, ORP4; details: compound at 10,000 nM; 20 nM 3H-25-OHC
In short: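 Inhibition of 20 nM [3H]-25-OHC binding to human ORP4 overexpressed in […] cell lysate, run in 96-well competitive format; […].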

OSBP C-terminal ORD = details: OSBP proteolyzed fragments; cited from earlier work
[9] = test system: N-terminal OSBP FFAT domain with VAP-A; details: BiMC assay; cited from earlier work
full-length GFP-OSBP = details: read-out: KD for full-length GFP-OSBP; microscale thermophoresis; cited from earlier work
human OSBP [10] = target: T1, human OSBP; experiment: 96-well [3H]-25-OHC competitive binding assay, OSBP; details: compound at 10,000 nM; 20 nM 3H-25-OHC
OSBP = details: in vitro; cited from earlier work

Structure (SMILES)	effect on OSBP cellular levels [1]	OSBP cellular localization [4]	effect on cell population (cell counting after Trypan blue staining) (HCT-116 cells)	effect of co-administration on antiproliferative OSW-1 activity, HeLa (HeLa cells)	effect of co-administration on OSW-1-induced reduction of OSBP levels [1]	OSBP cellular localization on co-administration with OSW-1 [4]	antiproliferative activity (immortalized cell lines)	further results
COc1ccc(C(=O)O[C@H]2[C@H](O[C@@H]3[C@@H](OC(C)=O)[C@H](O[C@H]4C[C@H]5[C@@H]6CC=C7C[C@@H](O)CC[C@]7(C)[C@H]6CC[C@]5(C)[C@@]4(O)[C@H](C)C(=O)CCC(C)C)OC[C@@H]3O)OC[C@@H](O)[C@@H]2O)cc1 [OSW-1]	pronounced reduction of OSBP cellular levels	remaining OSBP is tightly grouped around one location	15–20%	–	–	–	–	GI50 (HeLa cells; read-out: growth inhibition 50% (GI50), HeLa cells, 48 h treatment): 0.33 nM; cytotoxicity of 6 h treatment (cells): not cytotoxic nor anti-proliferative; reduction of cellular OSBP levels [2]: > 90%; GI50 (HEK293 cells): 0.22 nM; Ki, competitive inhibition of 25-OHC binding to OSBP (human OSBP [3]): low nanomolar; prophylactic antiviral protection, Cosackievirus 9a [5]: conferred significant antiviral protection; prophylactic antiviral protection, Echovirus 2 [6]: conferred significant antiviral protection; duration of repression of OSBP levels after compound treatment is stopped (OSBP levels in cells; 1 nM OSW-1 for 6 h, then compound removed): 72 h; reduction of OSBP levels in cells (OSBP levels in cells; short duration (1–6 h), non-cytotoxic dose): > 90%; Ki, competitive inhibition of 25-OHC binding to ORP4 (human ORP4 [7]): low nanomolar
CC1(C)C[C@H]2[C@@H]3CC=C4C[C@@H](OC5CCCCO5)CC[C@]4(C)[C@H]3CC[C@]2(C)[C@H]1O (stereo partly drawn) [THEV]	do not reduce OSBP levels	induces OSBP localization to confined area tightly packed with the Golgi marker	does not affect the cell population	does not significantly affect the antiproliferative OSW-1 activity	partially blocks the reduction of OSBP levels	produces cellular localization effects with elements of both OSW-1 and THEV treatment alone	no antiproliferative activity	effect of co-administration with OSW-1 on cell population (Trypan blue) (HCT-116 cells; 24 h, 10,000 nM compound with 1 nM OSW-1): rescues cell population numbers
CC(C)=CCC/C(C)=C/Cc1c(O)cc(/C=C/c2cc(O)c3c(c2)C[C@@H]2C(C)(C)[C@H](O)[C@H](O)C[C@@]2(C)O3)cc1O [schweinfurthin A]	–	–	–	–	–	–	–	effect on OSBP levels in cells (OSBP levels in cells): do not reduce OSBP levels
C[C@H](CCCC(C)(C)O)[C@H]1CC[C@H]2[C@@H]3CC=C4C[C@@H](O)CC[C@]4(C)[C@H]3CC[C@]12C [25-OHC, 25-hydroxycholesterol]	–	strongly colocalizes OSBP with the Golgi marker in a small area	–	–	–	–	–	effect on OSBP levels in cells (OSBP levels in cells): does not reduce OSBP levels in cells; also recorded: do not reduce OSBP levels
CC(=O)O[C@H]1C(=O)[C@@]2(C)[C@H]([C@H](OC(=O)c3ccccc3)[C@]3(O)C[C@H](OC(=O)[C@H](O)[C@@H](NC(=O)c4ccccc4)c4ccccc4)C(C)=C1C3(C)C)[C@]1(OC(C)=O)CO[C@@H]1C[C@@H]2O [Taxol]	OSBP levels are not reduced	–	–	–	–	–	–	–
CCC(C)n1ncn(-c2ccc(N3CCN(c4ccc(OCC5COC(Cn6cncn6)(c6ccc(Cl)cc6Cl)O5)cc4)CC3)cc2)c1=O (stereo not drawn) [ITZ, itraconazole]	do not reduce OSBP levels	causes OSBP to adopt a more punctate pattern closely associated with the Golgi marker	15–20%	does not significantly affect the antiproliferative OSW-1 activity	partially blocks the reduction of OSBP levels	produces a tight localization of OSBP with a stronger signal than OSW-1 alone	no antiproliferative activity	inhibition of 25-OHC binding to ORP4 (human ORP4 [8]): no 25-OHC inhibition binding; effect on ORD lipid transfer activity (OSBP C-terminal ORD): blocked the ORD transfer activity of both sterols and PI4P; inhibition of OSBP FFAT domain interaction with VAP-A [9]: Neither ITZ (3) or TTP (5) substantially inhibited; Kd (full-length GFP-OSBP): ~430 nM; inhibition of 25-OHC binding to OSBP (human OSBP [10]): no 25-OHC inhibition binding
C[C@@H](NC(=O)c1cccc(-c2cnc(-c3cc4ccccc4cn3)[nH]2)c1)c1ccc(F)cc1 [TTP]	do not reduce OSBP levels	induces a tight colocalization of OSBP with the Golgi marker with a perinuclear pattern close to the vehicle (DMSO) treated cell	does not affect the cell population	does not significantly affect the antiproliferative OSW-1 activity	has no effect on OSBP levels	low expression of OSBP with a pattern not consistent with the OSW-1 alone or TTP alone treatment	no antiproliferative activity	inhibition of 25-OHC binding to ORP4 (human ORP4 [8]): no 25-OHC inhibition binding; inhibition of OSBP FFAT domain interaction with VAP-A [9]: Neither ITZ (3) or TTP (5) substantially inhibited; inhibition of 25-OHC binding to OSBP (human OSBP [10]): no 25-OHC inhibition binding; inhibition of OSBP cholesterol transport between vesicles (OSBP): shown to inhibit the ability of OSBP to transport cholesterol between vesicles
